ChEMBL document CHEMBL5724801, “EUbOPEN Chemogenomics Library - Multiplex” (2024)
“And” between values parts separate entries of the source, which are not always exact repeats. Equal values may be shown once.

System: Fibroblast
Test: Multiplex assay against human fibroblast
Assay type: toxicity, cell-based
Outline: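 Live cells were stained at seeding with Hoechst33342, BioTracker Green Microtubule Cytoskeleton Dye, MitoTracker Red and Annexin V Alexa Fluor 680, then imaged on a CQ1 microscope at 37°C and 5% CO2 after compound addition. CellPathfinder machine-learning gating split cells into Hoechst high-intensity objects or normal cells. Normal cells were split into healthy, pyknosed or fragmented nuclei, and pyknosed cells into mitotic or apoptotic. Tubulin, mitochondrial-mass and membrane-permeability phenotypes are per cents of healthy-nucleus cells.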

[1] = 12 h, 1 µM, compound concentration 1 uM
[2] = 12 h, 10 µM, compound concentration 10 uM
[3] = 24 h, 1 µM, compound concentration 1 uM
[4] = 24 h, 10 µM, compound concentration 10 uM
[5] = 48 h, 1 µM, compound concentration 1 uM
[6] = 48 h, 10 µM, compound concentration 10 uM

In the case of Cc1cc(C)cc(C(=O)NOCCCCCC(=O)NO)c1, the “Population Apoptotic (%)” value [1] is reported as 12.9% and 17.65%, the “Population Fragmented Nuclei (%)” value [1] is reported as 11.22% and 2.55% and the “Population Healthy Nuclei (%)” value [1] is reported as 72.96% and 88.78%. For the same molecule, the “Population Hoechst High Intensity Objects (%)” value [1] was 0%, the “Population Membrane Permeable-Phenotype (%)” value [1] was 5.59% and 1.15% and the “Population Mitochondria Different-Phenotype (%)” value [1] was 6.99% and 10.34%. For the same molecule, the “Population Mitotic Cells (%)” value [1] was 87.1% and 82.35%, the “Population Normal (%)” value [1] was 100% and the “Population Pyknosed Nuclei (%)” value [1] was 15.82% and 8.67%. For the same molecule, the “Population Tubulin-Different-Phenotype (%)” value [1] was 8.39% and 11.49%, the “Total Cell Count” value [1] was 196 and the “Population Apoptotic (%)” value [2] was 12% and 31.25%. For the same molecule, the “Population Fragmented Nuclei (%)” value [2] was 15.5% and 6.05%, the “Population Healthy Nuclei (%)” value [2] was 72% and 86.51% and the “Population Hoechst High Intensity Objects (%)” value [2] was 0%. For the same molecule, the “Population Membrane Permeable-Phenotype (%)” value [2] was 6.94% and 1.61%, the “Population Mitochondria Different-Phenotype (%)” value [2] was 5.56% and 6.45% and the “Population Mitotic Cells (%)” value [2] was 88% and 68.75%. The “Population Normal (%)” value [2] was 100%, the “Population Pyknosed Nuclei (%)” value [2] was 12.5% and 7.44% and the “Population Tubulin-Different-Phenotype (%)” value [2] was 9.03% and 6.45%. The “Total Cell Count” value [2] was 200 and 215, the “Population Apoptotic (%)” value [3] was 13.33% and 23.08% and the “Population Fragmented Nuclei (%)” value [3] was 12.92% and 3.9%. The “Population Healthy Nuclei (%)” value [3] was 79.9% and 89.76%, the “Population Hoechst High Intensity Objects (%)” value [3] was 0% and the “Population Membrane Permeable-Phenotype (%)” value [3] was 4.79% and 2.17%. For the same molecule, the “Population Mitochondria Different-Phenotype (%)” value [3] was 3.59% and 7.07%, the “Population Mitotic Cells (%)” value [3] was 86.67% and 76.92% and the “Population Normal (%)” value [3] was 100%. For the same molecule, the “Population Pyknosed Nuclei (%)” value [3] was 7.18% and 6.34%, the “Population Tubulin-Different-Phenotype (%)” value [3] was 3.59% and 8.15% and the “Total Cell Count” value [3] was 209 and 205. For the same molecule, the “Population Apoptotic (%)” value [4] was 63.64% and 52.94%, the “Population Healthy Nuclei (%)” value [4] was 80.39% and 88.26% and the “Population Hoechst High Intensity Objects (%)” value [4] was 0%. The “Population Membrane Permeable-Phenotype (%)” value [4] was 3.66% and 0%, the “Population Mitochondria Different-Phenotype (%)” value [4] was 2.44% and 4.26% and the “Population Mitotic Cells (%)” value [4] was 36.36% and 47.06%. The “Population Normal (%)” value [4] was 100%, the “Population Pyknosed Nuclei (%)” value [4] was 5.39% and 7.98% and the “Population Tubulin-Different-Phenotype (%)” value [4] was 3.66% and 2.66%. The “Total Cell Count” value [4] was 204 and 213, the “Population Apoptotic (%)” value [5] was 47.37% and 53.33% and the “Population Fragmented Nuclei (%)” value [5] was 8.06% and 10.87%. For the same molecule, the “Population Healthy Nuclei (%)” value [5] was 82.94% and 82.61%, the “Population Hoechst High Intensity Objects (%)” value [5] was 0% and the “Population Membrane Permeable-Phenotype (%)” value [5] was 0.57% and 1.58%. The “Population Mitotic Cells (%)” value [5] was 52.63% and 46.67%, the “Population Normal (%)” value [5] was 100% and the “Population Pyknosed Nuclei (%)” value [5] was 9% and 6.52%. The “Population Tubulin-Different-Phenotype (%)” value [5] was 2.29% and 8.42%, the “Total Cell Count” value [5] was 211 and 230 and the “Population Apoptotic (%)” value [6] was 44.19% and 95.35%. The “Population Healthy Nuclei (%)” value [6] was 57.64% and 74.04%, the “Population Hoechst High Intensity Objects (%)” value [6] was 0% and the “Population Membrane Permeable-Phenotype (%)” value [6] was 1.71% and 10.39%. The “Population Normal (%)” value [6] was 100%, the “Population Pyknosed Nuclei (%)” value [6] was 21.18% and 20.67% and the “Population Tubulin-Different-Phenotype (%)” value [6] was 4.27% and 13.64%. The “Total Cell Count” value [6] was 203 and 208.

CN(C)C(=O)Cn1cc(-c2ccc(-c3nnc4ccccn34)cc2)cn1 was tested, and the “Population Apoptotic (%)” value [1] was 57% and 55%, the “Population Fragmented Nuclei (%)” value [1] was 18% and 20% and the “Population Healthy Nuclei (%)” value [1] was 60% and 58%. For the same molecule, the “Population Hoechst High Intensity Objects (%)” value [1] was 5%, the “Population Membrane Permeable-Phenotype (%)” value [1] was 1% and 7% and the “Population Mitochondria Different-Phenotype (%)” value [1] was 3% and 7%. For the same molecule, the “Population Mitotic Cells (%)” value [1] was 42% and 44%, the “Population Normal (%)” value [1] was 94% and the “Population Pyknosed Nuclei (%)” value [1] was 21% and 20%. For the same molecule, the “Population Tubulin-Different-Phenotype (%)” value [1] was 22% and 42%, the “Total Cell Count” value [1] was 139 and 152 and the “Population Apoptotic (%)” value [2] was 52% and 39%. For the same molecule, the “Population Healthy Nuclei (%)” value [2] was 63% and 38%, the “Population Hoechst High Intensity Objects (%)” value [2] was 3% and 8% and the “Population Membrane Permeable-Phenotype (%)” value [2] was 0% and 15%. The “Population Mitochondria Different-Phenotype (%)” value [2] was 6% and 18%, the “Population Mitotic Cells (%)” value [2] was 47% and 60% and the “Population Normal (%)” value [2] was 96% and 91%. The “Population Pyknosed Nuclei (%)” value [2] was 28% and 29%, the “Population Tubulin-Different-Phenotype (%)” value [2] was 31% and 70% and the “Total Cell Count” value [2] was 140 and 123. The “Population Apoptotic (%)” value [3] was 56% and 54%, the “Population Fragmented Nuclei (%)” value [3] was 23% and the “Population Healthy Nuclei (%)” value [3] was 60%. For the same molecule, the “Population Hoechst High Intensity Objects (%)” value [3] was 0% and 4%, the “Population Membrane Permeable-Phenotype (%)” value [3] was 2% and 4% and the “Population Mitochondria Different-Phenotype (%)” value [3] was 1% and 3%. For the same molecule, the “Population Mitotic Cells (%)” value [3] was 43% and 45%, the “Population Normal (%)” value [3] was 99% and 95% and the “Population Pyknosed Nuclei (%)” value [3] was 16%. For the same molecule, the “Population Tubulin-Different-Phenotype (%)” value [3] was 25% and 41%, the “Total Cell Count” value [3] was 144 and 142 and the “Population Apoptotic (%)” value [4] was 65% and 26%. For the same molecule, the “Population Healthy Nuclei (%)” value [4] was 65% and 40%, the “Population Hoechst High Intensity Objects (%)” value [4] was 5% and 9% and the “Population Membrane Permeable-Phenotype (%)” value [4] was 2% and 10%. The “Population Mitochondria Different-Phenotype (%)” value [4] was 5% and 6%, the “Population Mitotic Cells (%)” value [4] was 34% and 73% and the “Population Normal (%)” value [4] was 94% and 90%. For the same molecule, the “Population Pyknosed Nuclei (%)” value [4] was 24% and 22%, the “Population Tubulin-Different-Phenotype (%)” value [4] was 25% and 71% and the “Total Cell Count” value [4] was 140 and 126. For the same molecule, the “Population Apoptotic (%)” value [5] was 58% and 42%, the “Population Fragmented Nuclei (%)” value [5] was 22% and 28% and the “Population Healthy Nuclei (%)” value [5] was 61% and 52%. The “Population Hoechst High Intensity Objects (%)” value [5] was 1% and 5%, the “Population Membrane Permeable-Phenotype (%)” value [5] was 4% and 6% and the “Population Mitochondria Different-Phenotype (%)” value [5] was 4% and 2%. The “Population Mitotic Cells (%)” value [5] was 41% and 57%, the “Population Normal (%)” value [5] was 98% and 94% and the “Population Pyknosed Nuclei (%)” value [5] was 16% and 18%. For the same molecule, the “Population Tubulin-Different-Phenotype (%)” value [5] was 29% and 46%, the “Total Cell Count” value [5] was 151 and 147 and the “Population Apoptotic (%)” value [6] was 52% and 60%. For the same molecule, the “Population Fragmented Nuclei (%)” value [6] was 16% and 44%, the “Population Healthy Nuclei (%)” value [6] was 66% and 47% and the “Population Hoechst High Intensity Objects (%)” value [6] was 2% and 3%. The “Population Membrane Permeable-Phenotype (%)” value [6] was 0% and 18%, the “Population Mitochondria Different-Phenotype (%)” value [6] was 2% and 8% and the “Population Mitotic Cells (%)” value [6] was 47% and 40%. For the same molecule, the “Population Normal (%)” value [6] was 97% and 96%, the “Population Pyknosed Nuclei (%)” value [6] was 17% and 7% and the “Population Tubulin-Different-Phenotype (%)” value [6] was 38% and 73%. For the same molecule, the “Total Cell Count” value [6] was 137 and 131.
